High-throughput results as filed in PubChem BioAssay.
IMP-1 inh – IMP-1 metallo-beta-lactamase inhibitors, primary screen, biochemical, epi-absorbance readout, Pseudomonas aeruginosa enzyme; AID 1556, 2009; inhibition, % at 5.6 µM; metallo-beta-lactamase IMP-1 (Pseudomonas aeruginosa); hit rate 0.45% among 290,000; purified IMP-1, nitrocefin hydrolysis, epi-absorbance fluorescence;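 active = inhibition above the mean plus 3 SD of all compounds in the same screening run, cut at about 4.5% in these data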;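 also: 0% = IMP-1 with DMSO and 100% = DMSO wells lacking enzyme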
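system = purified recombinant IMP-1 beta-lactamase | amount = 0.2 nM IMP-1, as dispensed | medium = HEPES buffer pH 7.1 with ZnSO4 and Brij 35 | times = 25 °C, 15 min preincubation, 25 min reaction | detection = plate fluorescence quenching by hydrolysis product, ex 480/em 530 nm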
GLD-1 RNA inh – GLD-1/TGE RNA complex disruptors, primary screen, biochemical, fluorescence polarization; Female germline-specific tumor suppressor gld-1 (Caenorhabditis elegans), Q17339; purified GLD-1 + fluorescein TGE RNA; inhibition, % at 5.96 µM; hit rate 0.44% among 320,000; AID 2280, 2010;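 active = percent inhibition above a per-plate cutoff, the plate mean of test compounds plus 3 SD, cut at about 30% in these data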;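 also: 0% = DMSO wells with GLD-1 and probe and 100% = wells lacking GLD-1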
VIM-2 inhibitor – VIM-2 metallo-beta-lactamase inhibitors, primary screen, biochemical, epi-absorbance readout, Pseudomonas aeruginosa enzyme. purified VIM-2, nitrocefin hydrolysis, epi-absorbance fluorescence. AID 1527, 2009. inhibition, % at 5.6 µM. hit rate 0.89% among 290,000;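 active = inhibition above the mean of all tested compounds plus 3 SD, cutoff set per screening run, cut at about 7.5% in these data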;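 also: red hydrolysis product quenches plate fluorescence so inhibitors raise well fluorescence; 0% = enzyme with DMSO and 100% = DMSO without enzyme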
Bcl-xL primary – inhibitors of human Bcl-xL, primary screen, biochemical, fluorescence polarization, HTS | GST-Bcl-xL / FITC-Bim BH3 peptide fluorescence polarization | Bcl-2-like protein 1 (Homo sapiens), Q07817 | inhibition, % at 10.9 µM | hit rate 0.7% among 320,000;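 active = inhibition above the mean of all tested compounds plus 3 SD, cutoff set per campaign, cut at about 30% in these data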;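 also: 0% = DMSO wells and 100% = unlabeled Bim-BH3 peptide competitor; inhibitors lower millipolarization by displacing the labeled peptide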
Target sequence (Q07817 whole entry, looked up): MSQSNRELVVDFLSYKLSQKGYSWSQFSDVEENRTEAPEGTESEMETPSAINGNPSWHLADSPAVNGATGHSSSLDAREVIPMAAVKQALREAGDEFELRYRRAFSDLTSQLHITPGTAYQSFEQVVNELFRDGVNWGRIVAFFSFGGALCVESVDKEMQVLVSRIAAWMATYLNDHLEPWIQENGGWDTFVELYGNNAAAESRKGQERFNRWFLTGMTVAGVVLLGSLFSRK
EBV gp42 block – Epstein-Barr virus gp42 inhibitors, primary screen, biochemical, uHTS, fluorescence polarization; AID 1085, 2008; inhibition, % (tested at 21.74 µM); Fluorescence polarization binding assay, mP read-out; hit rate 0.42% among 220,000; in the data active = inhibition above about 50%
Target sequence (Q1HVG2 whole entry, looked up): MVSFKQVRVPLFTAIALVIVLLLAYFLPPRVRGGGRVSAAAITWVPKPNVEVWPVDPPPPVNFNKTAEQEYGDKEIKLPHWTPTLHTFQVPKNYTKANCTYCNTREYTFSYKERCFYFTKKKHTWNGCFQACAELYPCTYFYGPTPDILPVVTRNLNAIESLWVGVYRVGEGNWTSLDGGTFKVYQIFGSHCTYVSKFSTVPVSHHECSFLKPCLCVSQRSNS
MEX-5 binding – MEX-5 zinc finger RNA-binding disruptors – biochemical, C. elegans, fluorescence polarization, MLPCN library, primary screen; Zinc finger protein mex-5 (Caenorhabditis elegans), Q9XUB2; MEX-5/FITC-TCR2 RNA binding; hits give low values; activity score (negative = inhibition of binding), % at 10 µM; hit rate 0.38% among 300,000; AID 1832, 2009;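 active = inhibition past about -25% in most replicates, and total fluorescence under double the plate's negative control median, limit read from the data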;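 also: 0% = DMSO and -100% = 5 µM competing unlabeled TCR2 RNA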
Active calls of the source: *; nt = no result given. Only some compounds are listed: those with a hit (about 2.2% of all), similar ones and a draw of the others.

SMILES	IMP-1 inh	GLD-1 RNA inh	VIM-2 inhibitor	Bcl-xL primary	EBV gp42 block	MEX-5 binding
COc1ccc(/C=C/C(=O)c2ccccn2)cc1	1	14	9.6*	25	-10	0
CCOC(=O)C1CCN(CCCSc2ccccc2)CC1	1	5	-2	2	nt	0
Oc1ccc(/C=N/N2CCOCC2)c(O)c1O	0	12	-3	16	-16	-47*
Oc1ccc(-c2nc3ccccc3s2)c(O)c1	-3	6	-1	-3	-10	1
COCCNC(=O)Cn1nc(-c2ccc(Cl)cc2)c2ccccc2c1=O	-5	0	-3	3	nt	-1
CCCc1nc2oc3c(NCCCN(C)C)ncnc3c2c2c1CCCC2	-4	1	12*	-2	-13	1
CSc1nsc(/C=C/Nc2ccc(O)cc2C)c1C#N	-4	71*	-3	60*	-1	-1
COc1ccccc1NS(=O)(=O)c1cccc(C(=O)N2CC(C)OC(C)C2)c1 (stereo not drawn)	nt	5	nt	4	nt	3
CNC(=O)c1cc(C(=O)c2ccc(Cl)cc2)c(Br)[nH]1	-3	5	-3	8	nt	2
CCC1OC23CCCCC2C(C#N)(C(=N)O3)C1(C#N)C#N (stereo not drawn)	-1	57*	0	77*	-12	0
COc1ccc(C2=NN(c3nc(-c4ccc(CNC(C)=O)cc4)cs3)C(c3ccco3)C2)cc1 (stereo not drawn)	1	-6	-2	0	nt	2
CC(=O)N1CCSc2ccc(S(=O)(=O)Nc3cccc(C)c3)cc21	-2	2	-3	9	nt	-1
N#C/C(=C\c1cccs1)C(=O)Nc1ccccn1	-2	30	-1	55*	24	-20
Cc1ncsc1CCSc1nc2ccccc2c(=O)n1C	-3	7	21*	7	-10	-3
COc1nnc(-c2ccc(C)c(S(=O)(=O)NC(C)(C)CO)c2)c2ccccc12	-3	-6	2	6	nt	0
CCN(CC)CCNC(=O)c1ccc(Cl)c(S(=O)(=O)Nc2ccccc2OC)c1	5.4*	-2	-1	6	-22	-2
CC(C)(C)c1cc[n+](-c2[nH]c(=O)sc2/C=N/NC(=O)c2ccccc2[O-])cc1	-1	70*	0	97*	nt	-18
Cc1ccc(C)c(NC(=O)C2CCN(S(=O)(=O)c3ccc4c(c3)NC(=O)CO4)CC2)c1	-2	4	-2	1	nt	-4
Cc1ccccc1COc1ccc(-c2nnn(CC(=O)O)n2)cc1	-2	nt	0	nt	nt	-2
O=C(OCC(=O)N1CCN(c2ccccc2)CC1)c1nc(Cl)ccc1Cl	nt	5	nt	7	nt	0
O=C(NNS(=O)(=O)c1ccc([N+](=O)[O-])cc1)C(=O)Nc1cccc(C(=O)O)c1	-6	5	-2	3	nt	-75*
c1cc(CNc2ccc3c(c2)OCO3)ccn1	-1	27	-1	86*	28	-13
O=C(COC(=O)CNC(=O)c1ccc(Cl)c([N+](=O)[O-])c1)NC(=O)c1ccccc1	-1	3	1	-1	nt	1
Cc1ccc(/C=C2\Oc3c(ccc(O)c3CN3CCN(CCO)CC3)C2=O)cc1	-2	-2	3	48*	-2	-32*
CCN(CC)C(=O)c1sc2nc(-c3cccs3)cc(-c3cccs3)c2c1N	-2	-12	-1	1	47	-33*
CC12CCC(=O)N1C(C(=O)OCC(=O)Nc1sccc1C#N)CS2 (stereo not drawn)	-1	22	-2	40*	2	-13
CCC1CCCCN1CCCNC(=O)c1c(O)nc2c(C)cccn2c1=O (stereo not drawn)	-1	2	9.6*	7	nt	4
